We go through 36 sequences from the EternaBench riboswitch data.

In this data set the test system is MS2 coat protein. The data set is described as follows: apparent Kd, MS2 coat protein; higher = weaker binding; RNA-MaP array; FMN 200 µM where present. The gist of the method: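 The titrant was SNAP-549-labelled MS2 coat protein, run from 0.7 or 1.5 nM in doubling steps to 3 µM. It was applied to designs transcribed by stalled E. coli RNA polymerase on Illumina sequencing-chip clusters, without ligand first and then with constant ligand, in 100 mM Tris-HCl pH 7.5, 80 mM KCl, 4 mM MgCl2, BSA, DTT, yeast tRNA and Tween-20. The apparent Kd is the median of filtered per-cluster binding-curve fits, with green signal normalised to red-channel RNA signal and control-cluster median Fmax.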

Where [1] appears, read: designed as: OFF switch for flavin mononucleotide, no ligand.
Where [2] appears, read: ligand present: flavin mononucleotide, designed as: OFF switch for flavin mononucleotide.
Setting [3] is: designed as: ON switch for flavin mononucleotide, no ligand.
Where [4] appears, read: ligand present: flavin mononucleotide, designed as: ON switch for flavin mononucleotide.

With “GUUAUGCGGCAGGAUAUCCAUCCGCGGUAUGAUGGAGAAGGGCCGACAUGAGGAUCACCCAUGUGCGUCCUAAG”, the apparent Kd – broadly, the concentration giving half-maximal binding under the conditions of the assay – reads like this: under setting [1], 55.6 nM; under setting [2], 198 nM.

For the sequence “UUAACAUGAGGAUCACCCAUGUAUAGGGAGUUAACAAUUGGACAGGAUAUUGAAGAUGUAGAUAGCAAGAAGGGUCGGUAGUCU”, the “apparent Kd” value under setting [3] amounted to 38.9 nM and the “apparent Kd” value under setting [4] worked out at 35.8 nM.

Consider “CAGUACUGAGGAUAUACAUGAGGAUCACCCAUGUGUUCCUUGUAGGAUAUGCGCAAAAGUAGAAGGCAGAAGGAGAUGUGCCUA”, for which the “apparent Kd” value under setting [1] turned out to be 6.59 nM and the “apparent Kd” value under setting [2] stood at 6.3 nM.

Consider “AUUCAACAUGAGGAUCACCCAUGUGAGGAUAUCGUAUACUACUGUUGCAAUACUUAGACGAGAAGGCACACCGU”, for which the “apparent Kd” value is 18.9 nM under setting [1] and 25.1 nM under setting [2].

With “GCCAUCGCAUGAGGAUAUGCUCCGGUUUCCGGAGCAGAAGGCGUGUCAUAAGACAUGAGGAUCACCCAUGUAGCUAAGAUGGCA”, the “apparent Kd” value stood at 249 nM under setting [3] and 10.8 nM under setting [4].

In the case of “GCAUCGCAUGUCAGGAUAUGCUGUACCUUGGUACAGCAGAAGGGACAUGAGGAUCACCCAUGUGCCUACGAUGC”, the “apparent Kd” value under setting [1] was determined as 29.2 nM and the “apparent Kd” value under setting [2] turned out to be 169 nM.

In the case of “UCGCGGGAGCAGAAGGGAUAGGCCUAUUGUCGUGAGGUCUACACUUAACAUGAGGAUCACCCAUGUCAGGAUAUGCCCACGCGA”, the “apparent Kd” value reads like this: under setting [1], 4.68 nM; under setting [2], 4.64 nM.

Consider “CAGCGACAUGGAGGAUAUAGGGCCCAAGGGCACCUAGAAGGCCAAAAGCAGACAGGUCACAUGAGGAUCACCCAUGUACGCCAG”, for which the “apparent Kd” value by setting is: under setting [3], 241 nM; under setting [4], 16.3 nM.

Turning to “AUCAGCACGUGAGGAUAUGCGUCACUGCGAAAGCAGUGCGGUAAGAUCACAUGAGGAUCACCCAUGUAGAAGGCACGAGCUGAU”, the “apparent Kd” value is, setting by setting: under setting [1], 20.8 nM; under setting [2], 54 nM.

Turning to “CCGCUGUGAGGAUAUUAGUAGUAGUCAGAAUAGACUAUUACUGAGAAGGCACAUGAGGAUCACCCAUGUUGCGG”, the “apparent Kd” value was determined as 30.8 nM under setting [1] and 39 nM under setting [2].

For the sequence “CACGAUGAUGUAGGAUAUAUGCUGGAAUACAGCAUAGAAGGACAUGAGGAUCACCCAUGUAAAGUGCCUCCAAAUAACAUCGUG”, the “apparent Kd” value worked out at 18.5 nM under setting [1] and 44.5 nM under setting [2].

For the sequence “ACUUACUGAGGAUAUACAUAGAUUUACAUGAGGAUCACCCAUGUUCCUCUAUGUAUAUAUGUAGAAGGCAGAAGUU”, the “apparent Kd” value reads like this: under setting [1], 26.3 nM; under setting [2], 97.8 nM.

For “CAUGUUUGGCUGGUCGAGAAACACAUGAGGAUCACCCAUGUCAGAAGGCGACGUCAGCAAACCGUCGAGGAUAUGACAUCAAAA”, the “apparent Kd” value reads like this: under setting [1], 5.65 nM; under setting [2], 30.2 nM.

Take “CUGAUGUGAGGAUAUCGGACUACGGCCAGGCCGCUAGCAUACGAGAAGGCACAUGAGGAUCACCCAUGUGAGAA”: the “apparent Kd” value reads like this: under setting [1], 13.3 nM; under setting [2], 42.7 nM.

For “ACUGCAUAGGCAGGAUAUGCAAAAGCAGAUGCAAAGCAUUUGAAUAACACAUGAGGAUCACCCAUGUAGAAGGGCCUGUGCAGU”, the “apparent Kd” value runs as follows: under setting [1], 20.1 nM; under setting [2], 20.2 nM.

“UCCUCUUUGAAGAAGGCGUGGUUAUGCAAGCCGCGAGGAUAUUCACAUGAGGAUCACCCAUGUGGAUUUCAGUCCGCUCAAAAC”: the “apparent Kd” value by setting is: under setting [1], 11.9 nM; under setting [2], 61.8 nM.

With “UUGAAGAACUAAGGAUAUUGAAUACAUAUGUUUAACAUGAGGAUCACCCAUGUGGGUUGCGGUAUCGAGAAGGUAGAUUACUAG”, the “apparent Kd” value under setting [3] amounted to 115 nM and the “apparent Kd” value under setting [4] worked out at 104 nM.

On to “UUUUUGUGAGGAUAUCAGUAGUAAAAAAAUAAAAUUACUACUGAGAAGGCACAUGAGGAUCACCCAUGUUCCUU”, for which the “apparent Kd” value runs as follows: under setting [1], 14.3 nM; under setting [2], 33.5 nM.

In the case of “AAAACAUGAGGAUCACCCAUGUAAAGAUCGGUUAAUAGAGGUGAGGAUAUACGAAGUUAAAGCUGGUAGAAGGCACUGGGUACA”, the “apparent Kd” value by setting is: under setting [3], 78.5 nM; under setting [4], 51.3 nM.

On to “AGUAACUCAGAUCUUUUGAACAUGAGGAUCACCCAUGUAUUGAGAAGGAGCUGGAAGAGAGACAGCUAGGAUAUCAGAGUUGCG”, for which the “apparent Kd” value is, setting by setting: under setting [1], 5.96 nM; under setting [2], 7.19 nM.

For the sequence “CCUAAGGACACAGGAUAUAGCGUGAUGGCUGGACUCCAACGGCGAGCGGCGCUAGAAGGGUGACCACAUGAGGAUCACCCAUGU”, the “apparent Kd” value came out at 496 nM under setting [3] and 195 nM under setting [4].

Consider “AUUUUGUGAGGAUAUUAGUUGUAGAAAAUUGUUAGUAUAGCUGAGAAGGCACAUGAGGAUCACCCAUGUACAUC”, for which the “apparent Kd” value reads like this: under setting [1], 18 nM; under setting [2], 57.9 nM.

Regarding “AUGCUUCACACAGGAUAUUACAUGAGGAUCACCCAUGUUGGGCGGUAGCUCGAAAGAGCUACCGGUAAGAAGGGUGUGAAGCAU”, the “apparent Kd” value amounted to 30.4 nM under setting [1] and 59.2 nM under setting [2].

Consider “UGGAAUUGCGAGAAGGACAUGAGGAUCACCCAUGUAGGAUAUCGACCUAGGUGCAGAUCGUUAUAGGAUCUCUUCGCUUCUAGG”, for which the “apparent Kd” value reads like this: under setting [3], 16.7 nM; under setting [4], 7.14 nM.

For “GCUGGGUCAGGAUAUACAAGAUCGAAAGAUCUGUGAAACGAACAUGAGGAUCACCCAUGUAGAAGGGACUGGGC”, the “apparent Kd” value runs as follows: under setting [1], 20.5 nM; under setting [2], 33.2 nM.

“UUAAUUAUACAAGGAUAUCUAUUGUAGUUUCGACAUACAUGAGGAUCACCCAUGUUAGUAUGUUUAGAGAAGGUGUAUUUUCAG”: the “apparent Kd” value under setting [3] amounted to 28.1 nM and the “apparent Kd” value under setting [4] was 25.2 nM.

“GCGAGUAAAGCAGGAUAUCUAAUAUCACGGAAACAUGAGGAUCACCCAUGUAGAGAAGGGCUAAGUCAUACAAUUCGAACUCGC”: the “apparent Kd” value by setting is: under setting [1], 14.1 nM; under setting [2], 10.5 nM.

As for “CUAUUGUGAGGAUAUCAGUAGUAAUACAAUAGUAUUACUACUGAGAAGGCACAUGAGGAUCACCCAUGUUCCUU”, the “apparent Kd” value under setting [1] was 14.1 nM and the “apparent Kd” value under setting [2] was determined as 32.8 nM.

On to “CCUAGUUGGUAAGGAUAUCCUACACUAUUCUGACCCGUGCAGGCUACAUGAGGAUCACCCAUGUGGGAGAAGGUGCGUCAACGU”, for which the “apparent Kd” value by setting is: under setting [1], 12.6 nM; under setting [2], 11.8 nM.

Take “UACAUGUGAGGAUAUGUACGAGACCCUGACGGGCCUCGCAGGCAGAAGGCACAUGAGGAUCACCCAUGUGACCG”: the “apparent Kd” value reads like this: under setting [1], 27.2 nM; under setting [2], 99.1 nM.

For the sequence “AAAGCAACAUGAGGAUCACCCAUGUAGGAUAUCGCUAUUGUAAUCAUGAAACAUGAUUACAAUAGCGAGAAGGACAUAUGGCCC”, the “apparent Kd” value is 10.8 nM under setting [1] and 31.7 nM under setting [2].

As for “AAUUAAGAUCAAGGAUAUCACGUCGAAUAGACGUGAGAAGGUGAUCCAUACAUGAGGAUCACCCAUGUAUAACAUGAAUUAAUU”, the “apparent Kd” value worked out at 923 nM under setting [3] and 170 nM under setting [4].

As for “GGGUGACAUGAGGAUCACCCAUGUCAGGAUAUCUAGGGCAGAUGCUGGGAGCGUUCGCAGAGAAGGGACCAGAU”, the “apparent Kd” value reads like this: under setting [1], 52.3 nM; under setting [2], 46.1 nM.

For “UUUCUUGGGCAAGGAUAUCCUGUGCGGUUACGGCUCGUGUCUGUCACAUGAGGAUCACCCAUGUGGGAGAAGGUGCCUGCGGUC”, the “apparent Kd” value was found to be 6.09 nM under setting [1] and 6.78 nM under setting [2].

“AGCUACGUUUCGUAGCAGUGUCAUCGAGAAGGCCCUUACGUGACAACAUGAGGAUCACCCAUGUGGGAGGAUAUCGAUGAUACA”: the “apparent Kd” value amounted to 11.8 nM under setting [3] and 11.5 nM under setting [4].

On to “UCGUGUAUAGAGGAUAUAUUAUUUUUUUUAACAAUAGAAGGCUAAACAUGAGGAUCACCCAUGUAUUUUUUUUU”, for which the “apparent Kd” value runs as follows: under setting [1], 31.4 nM; under setting [2], 44 nM.
